ChEMBL document CHEMBL3822438, “Chlorin p6-Based Water-Soluble Amino Acid Derivatives as Potent Photosensitizers for Photodynamic Therapy” (J Med Chem, 2016)
Converted amounts (≈) assume the structure as drawn. The source made the active and inactive calls. The rule behind the calls is not given here.

Tests used:
[1] = Dark toxicity in mouse B16F10 cells assessed as cell viability after 48 hrs by cell counting kit-8 based spectrophotometric analysis; set-up: species or system B16-F10; details: mouse, B16F10 cells
In short: (§1)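 CCK-8 dark toxicity. 5×10^3 cells seeded in 10% FBS medium (A375 in DMEM, B16-F10 in RPMI 1640). Exposed to graded compound concentrations for 48 h at 37 °C, kept in the dark. Fresh medium and CCK-8 added for 1.5 h, then absorbance read at 450 nm to give IC50. Ratio is dark IC50 over IC50 under light.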

[2] = Phototoxicity in mouse B16F10 cells assessed as cell viability after 24 hrs followed by irradiation with diode laser at 10 J/cm'2 measured after 24 hrs by cell counting kit-8 based spectrophotometric analysis; format: functional, B16-F10; details: Mus musculus, B16-F10, light or radiation study, 24 h
In short: (§2)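 Phototoxicity by CCK-8. Cells loaded with a range of compound concentrations for 24 h at 37 °C, irradiated with a 678 nm diode laser at 10 J/cm², then incubated a further 24 h. Viability read as absorbance at 450 nm after 1.5 h with CCK-8.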

[3] = Ratio of IC50 for dark toxicity to IC50 for phototoxicity in mouse B16F10 cells by cell counting kit-8 based spectrophotometric analysis; set-up: species or system B16-F10; details: B16F10 cells, read-out: Ratio IC50; in short: as §1
[4] = Dark toxicity in human A375 cells assessed as cell viability after 48 hrs by cell counting kit-8 based spectrophotometric analysis; set-up: species or system A-375; details: human, A375 cells; in short: as §1
A-375 [5] = assay: Phototoxicity in human A375 cells assessed as cell viability after 24 hrs followed by irradiation with diode laser at 10 J/cm'2 measured after 24 hrs by cell counting kit-8 based spectrophotometric analysis; format: functional; details: Homo sapiens, A-375, light or radiation study, 24 h; in short: as §2
[6] = Ratio of IC50 for dark toxicity to IC50 for phototoxicity in human A375 cells; format: cell-based, A-375; details: A375 cells, read-out: Ratio IC50; in short: as §1
B16-F10 [7] = assay: Phototoxicity in mouse B16F10 cells assessed as reduction in cell surviving fraction by irradiation with diode laser at 10 J/cm'2 after 24 hrs by cell counting kit-8 based spectrophotometric analysis; format: functional
In short: (§3)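 Survival fraction after PDT. Cells held 24 h at 2 µM or 0.2 µM, irradiated at 678 nm with 10 J/cm², then cultured another 24 h. Viability measured by CCK-8 at 450 nm.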

A-375 [8] = assay: Phototoxicity in human A375 cells assessed as reduction in cell surviving fraction by irradiation with diode laser at 10 J/cm'2 after 24 hrs by cell counting kit-8 based spectrophotometric analysis; format: functional; in short: as §3
[9] = Dark toxicity in mouse B16F10 cells assessed as reduction in cell surviving fraction at 50 to 300 uM after 48 hrs by cell counting kit-8 based spectrophotometric analysis; details: b16-f10, 48 h
In short: (§4)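 Survival fraction measured in the dark by CCK-8 after 48 h exposure at 37 °C to 300 µM or 50 µM. Cells were in 10% FBS medium (A375 in DMEM, B16-F10 in RPMI 1640). Viability read as absorbance at 450 nm after 1.5 h with CCK-8.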

A-375 [10] = assay: Dark toxicity in human A375 cells assessed as reduction in cell surviving fraction at 50 to 300 uM after 48 hrs by cell counting kit-8 based spectrophotometric analysis; details: a-375, 48 h; in short: as §4
[11] = Aqueous solubility of the compound in PBS buffer at pH 7.4; format: physicochemical
B16-F10 [12] = assay: Phototoxicity in mouse B16F10 cells assessed as reduction in cell surviving fraction by irradiation with diode laser at 10 J/cm'2 at 5 uM after 24 hrs by cell counting kit-8 based spectrophotometric analysis; format: functional
In short: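 B16-F10 cells exposed to 5 µM for 24 h, then given varying 678 nm laser light doses. After a further 24 h, survival fraction was read by CCK-8 absorbance at 450 nm.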

[13] = Dark toxicity in mouse B16F10 cells assessed as cell viability after 48 hrs by MTT assay; format: cell-based, B16-F10; details: mouse, B16F10 cells
In short: (§5)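 B16-F10 cells in RPMI 1640 with 10% FBS. Dark arm: compound for 48 h. Light arm: compound for 24 h, then 678 nm diode laser at 10 J/cm², then a further 24 h. Read-out by MTT for 4 h, formazan dissolved in DMSO, absorbance at 490 nm. Ratio is dark IC50 over light IC50.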

[14] = (§6) Phototoxicity in mouse B16F10 cells assessed as cell viability after 24 hrs followed by irradiation with diode laser at 10 J/cm'2 measured after 24 hrs by MTT assay; format: functional, cell-based, B16-F10; details: Mus musculus, B16-F10, light or radiation study, 24 h; in short: as §5
B16-F10 [15] = assay: as §6; format: functional, cell-based; in short: as §5
[16] = Ratio of IC50 for dark toxicity to IC50 for phototoxicity in mouse B16F10 cells by MTT assay; format: cell-based, B16-F10; details: B16F10 cells, read-out: Ratio IC50; in short: as §5
[17] = Drug uptake in lysosomes of mouse B16F10 cells at 10 uM incubated in dark for 24 hrs by lyso tracker green dye based confocal microscopy; format: ADME, cell-based, Lysosome; details: b16-f10, 24 h
[18] = Drug uptake in mitochondria of mouse B16F10 cells at 10 uM incubated in dark for 24 hrs by mito tracker green FM dye based confocal microscopy; format: ADME; details: b16-f10, 24 h
[19] = Drug uptake in golgi apparatus of mouse B16F10 cells at 10 uM incubated in dark for 24 hrs by golgi tracker green dye based confocal microscopy; format: ADME, cell-based; details: b16-f10, 24 h
[20] = Drug uptake in endoplasmic reticulum of mouse B16F10 cells at 10 uM incubated in dark for 24 hrs by ER tracker green dye based confocal microscopy; format: ADME, cell-based; details: b16-f10, 24 h
[21] = Drug uptake in nucleus of mouse B16F10 cells at 10 uM incubated in dark for 24 hrs by confocal microscopy; format: ADME, cell-based; details: b16-f10, 24 h
B16-F10 [22] = assay: Induction of apoptosis in mouse B16F10 cells assessed as early apoptotic cells at 2 uM after 24 hrs followed by irradiation with diode laser at 10 J/cm'2 by alexa fluor 488 annexin V/PI double staining based flow cytometry (reference value: 0.08%); format: functional
B16-F10 [23] = assay: Induction of apoptosis in mouse B16F10 cells assessed as necrotic/late apoptotic cells at 2 uM after 24 hrs followed by irradiation with diode laser at 10 J/cm'2 by alexa fluor 488 annexin V/PI double staining based flow cytometry (reference value: 1.94%); format: functional
B16-F10 [24] = assay: Induction of apoptosis in mouse B16F10 cells assessed as early apoptotic cells at 5 uM after 24 hrs followed by irradiation with diode laser at 10 J/cm'2 by alexa fluor 488 annexin V/PI double staining based flow cytometry (reference value: 0.08%); format: functional
B16-F10 [25] = assay: Induction of apoptosis in mouse B16F10 cells assessed as necrotic/late apoptotic cells at 5 uM after 24 hrs followed by irradiation with diode laser at 10 J/cm'2 by alexa fluor 488 annexin V/PI double staining based flow cytometry (reference value: 1.94%); format: functional
B16-F10 [26] = assay: Induction of apoptosis in mouse B16F10 cells assessed as necrotic/late apoptotic cells after 24 hrs followed by irradiation with diode laser at 10 J/cm'2 by alexa fluor 488 annexin V/PI double staining based flow cytometry; format: functional, cell-based
B16-F10 [27] = assay: Antitumor activity against B16F10 cells implanted in C57BL/6 mouse assessed as tumor growth inhibition at 1 mg/kg, iv administered for 2 hrs followed by irradiation with laser at 150 J/cm'2 for 10 mins; format: functional, organism-based
In short: (§7)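 B16-F10 cells (2×10^4) inoculated subcutaneously into the right thigh of male C57BL/6 mice aged 6-8 weeks. Mice with tumours 6-8 mm in diameter were used, 5 per group. Irradiation at 678 nm diode laser, 250 mW/cm² for 10 min, 2 h after i.v. dosing. Tumour volume measured by caliper as (W²×L)/2. Survival recorded daily and analysed by Kaplan-Meier with log-rank test.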

[28] = Antitumor activity against B16F10 cells implanted in C57BL/6 mouse assessed as survival time at 1 mg/kg, iv administered for 2 hrs followed by irradiation with laser at 150 J/cm'2 for 10 mins (reference value: 13 days); format: functional, B16-F10
[29] = Ratio of IC50 for test compound to IC50 for verteporfin for dark toxicity in mouse B16F10 cells by cell counting kit-8 based spectrophotometric analysis; set-up: species or system B16-F10; details: read-out: Ratio IC50
[30] = Ratio of IC50 for test compound to IC50 for verteporfin for dark toxicity in human A375 cells by cell counting kit-8 based spectrophotometric analysis; set-up: species or system A-375; details: read-out: Ratio IC50
[31] = Ratio of IC50 for dark toxicity to IC50 for phototoxicity in human A375 cells by CCK-8 assay
B16-F10 [32] = assay: Antitumor activity against B16F10 cells implanted in C57BL/6 mouse assessed as tumor growth inhibition at 2 mg/kg, iv administered for 2 hrs followed by irradiation with laser at 150 J/cm'2 for 10 mins; format: functional, organism-based; in short: as §7
B16-F10 [33] = assay: Antitumor activity against B16F10 cells implanted in C57BL/6 mouse assessed as survival time at 2 mg/kg, iv administered for 2 hrs followed by irradiation with laser at 150 J/cm'2 for 10 mins (reference value: 13 days); format: functional, organism-based; in short: as §7

## C=Cc1c(C)c2cc3nc(c(C(=O)OC)c4[nH]c(cc5nc(cc1[nH]2)C(C)=C5CC)c(C)c4C(=O)OC)[C@@H](CCC(=O)N[C@@H](CCC(=O)O)C(=O)O)[C@@H]3C
[1]
  IC50 at 48 h: 284000 nM
[2]
  IC50: 1220 nM
[3]
  selectivity ratio: 233
[4]
  IC50 at 48 h: > 300000 nM
A-375 [5]
  IC50: 1540 nM
[6]
  selectivity ratio: > 195
B16-F10 [7]
  Activity: Dose-dependent effect
A-375 [8]
  Activity: Dose-dependent effect
[9]
  Activity: Non-toxic
A-375 [10]
  Activity: Non-toxic

## C=Cc1c(C)c2cc3nc(c(C(=O)OC)c4[nH]c(cc5nc(cc1[nH]2)C(C)=C5CC)c(C)c4C(=O)OC)[C@@H](CCC(=O)N[C@@H](CC(=O)O)C(=O)O)[C@@H]3C
[11]
  solubility: 41.7 µM (≈ 30.3 µg/mL)
[1]
  IC50 at 48 h: > 300000 nM
[2]
  IC50: 680 nM
[3]
  selectivity ratio: > 441
[4]
  IC50 at 48 h: > 300000 nM
A-375 [5]
  IC50: 980 nM
[6]
  selectivity ratio: > 306
B16-F10 [7]
  Activity: Dose-dependent effect
A-375 [8]
  Activity: Dose-dependent effect
[9]
  Activity: Non-toxic
A-375 [10]
  Activity: Non-toxic
B16-F10 [12]
  Activity: Active
[13]
  IC50 at 48 h: > 300000 nM
[14]
  IC50: 750 nM
B16-F10 [15]
  Activity: Dose-dependent effect
[16]
  selectivity ratio: > 400
[17]
  Drug uptake: Active
[18]
  Drug uptake: Active
[19]
  Drug uptake: Active
[20]
  Drug uptake: Active
[21]
  Drug uptake: Not Active
B16-F10 [22]
  Activity: 0.3%
B16-F10 [23]
  Activity: 68.23%
B16-F10 [24]
  Activity: 5.61%
B16-F10 [25]
  Activity: 82.05%
B16-F10 [26]
  Activity: Dose-dependent effect
B16-F10 [27]
  TGI: Active
[28]
  MST: 21 days
[29]
  selectivity ratio: > 8.3
[30]
  selectivity ratio: > 8.3
[31]
  selectivity ratio: > 306

## CCC1=C(C)c2cc3[nH]c(cc4nc(c(C(=O)OC)c5[nH]c(cc1n2)c(C)c5C(=O)OC)C(CCC(=O)N[C@@H](CC(=O)O)C(=O)O)=C4C)[C@@]1(C)C3=CC=C(C(=O)OC)[C@H]1C(=O)OC
[1]
  IC50 at 48 h: 271000 nM
[2]
  IC50: 2290 nM
[3]
  selectivity ratio: 118
[4]
  IC50 at 48 h: > 300000 nM
A-375 [5]
  IC50: 3020 nM
[6]
  selectivity ratio: > 99.3

## VERTEPORFIN
B16-F10 [32]
  TGI: Active
B16-F10 [33]
  MST: 18 days
